Measurements published in ChEMBL document CHEMBL1147686, “Non-peptide calcitonin gene-related peptide receptor antagonists from a benzodiazepinone lead” (Bioorg Med Chem Lett, 2006).

Key:
[1] = target: T1, Calcitonin-gene-related peptide receptor, CALCRL/RAMP1 (Homo sapiens, UniProt O60894+Q16602); assay: Antagonist activity at human cloned CLR/RAMP1 receptor expressed in E10 cells measured as inhibition of CGRP-mediated cAMP production; type: functional, cell-based
In short: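 Whole E10 cells stably expressing cloned human CLR/RAMP1; antagonist tested against CGRP-stimulated cAMP production, IC50 from inhibition of the cAMP response.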

[2] = target: T1, Calcitonin-gene-related peptide receptor, CALCRL/RAMP1; assay: Displacement of [125I]CGRP from human cloned CLR/RAMP1 receptor expressed in E10 cells; type: cell-based
[3] = target: Calcitonin-gene-related peptide receptor; CALCRL/RAMP1 (Rattus norvegicus) (UniProt Q63118+Q9JJ74); assay: Displacement of [125I]CGRP from rat CLR/RAMP1 receptor at 100 uM; type: protein-complex assay
[4] = Half life in iv dosed rat; type: ADME, organism-based; settings: in vivo
In short: (§1)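 Rats received compound intravenously; plasma half-life and clearance derived from the iv profile.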

[5] = Clearance in iv dosed rat; type: ADME, organism-based; settings: in vivo; in short: as §1
[6] = Oral bioavailability in rat; type: ADME, organism-based; settings: in vivo
[7] = Cmax in rat; type: ADME, organism-based; settings: in vivo
[8] = target: T1, Calcitonin-gene-related peptide receptor, CALCRL/RAMP1; assay: Displacement of [125I]CGRP from human cloned CLR/RAMP1 receptor expressed in SK-N-MC cells at 100 uM; type: cell-based
[9] = target: T1, Calcitonin-gene-related peptide receptor, CALCRL/RAMP1; assay: Antagonist activity at human cloned CLR/RAMP1 receptor expressed in E10 cells measured as inhibition of CGRP-mediated cAMP production at 17 uM; type: functional, cell-based

T1 sequence (O60894 whole entry): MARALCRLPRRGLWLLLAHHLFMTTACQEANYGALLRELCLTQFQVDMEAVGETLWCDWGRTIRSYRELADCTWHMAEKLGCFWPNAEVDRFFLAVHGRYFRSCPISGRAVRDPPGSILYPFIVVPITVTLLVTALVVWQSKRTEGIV
T1 sequence (Q16602 whole entry): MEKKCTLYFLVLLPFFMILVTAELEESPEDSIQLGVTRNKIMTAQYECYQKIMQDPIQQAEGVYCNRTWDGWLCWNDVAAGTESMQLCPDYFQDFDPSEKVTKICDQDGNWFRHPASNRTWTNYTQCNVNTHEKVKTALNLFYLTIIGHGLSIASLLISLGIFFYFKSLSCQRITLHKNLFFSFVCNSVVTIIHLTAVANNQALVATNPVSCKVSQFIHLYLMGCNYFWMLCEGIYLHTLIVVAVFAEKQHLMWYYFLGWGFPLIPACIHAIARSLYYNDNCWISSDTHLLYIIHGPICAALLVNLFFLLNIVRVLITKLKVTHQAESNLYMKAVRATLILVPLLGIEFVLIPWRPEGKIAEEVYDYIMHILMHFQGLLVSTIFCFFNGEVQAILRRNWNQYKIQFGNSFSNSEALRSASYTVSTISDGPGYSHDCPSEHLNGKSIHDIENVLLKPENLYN

Row | SMILES | IC50 [1] | Ki [2] | also measured
1 | CC(C)N1C(=O)C(NC(=O)N2CCC(N3Cc4ccccc4NC3=O)CC2)N=C(c2ccccc2)c2ccccc21 (racemic) | 1810 nM | 1060 nM | –
2 | O=C(N[C@@H]1N=C(c2ccccc2)c2ccccc2N(CC(F)(F)F)C1=O)N1CCC(N2Cc3ccccc3NC2=O)CC1 | 38 nM | 44 nM | Kb [1]: 77 nM; Kb ([1]; read-out: pA2 (converted)): 79.4 nM; inhibition [3]: 35%; half-life [4]: 1.7 h; clearance [5]: 20 mL/min/kg; bioavailability [6]: 10%; Cmax [7]: 240 nM
3 | CN1C(=O)[C@H](NC(=O)N2CCC(N3Cc4ccccc4NC3=O)CC2)N=C(c2ccccc2)c2ccccc21 | 3640 nM | 2200 nM | –
4 | O=C(N[C@H](Cc1cc(Br)c(O)c(Br)c1)C(=O)N1CCN(c2ccccc2)CC1)N1CCC(n2c(O)nc3ccccc32)CC1 | 75 nM | 83 nM | –
5 | O=C(N[C@@H]1N=C(c2ccccc2)c2ccccc2N(CC(F)(F)F)C1=O)N1CCC(N2CCc3ccccc3NC2=O)CC1 | 43 nM | 61 nM | –
6 | O=C(N[C@@H]1N=C(c2ccccc2)c2ccccc2N(CC(F)(F)F)C1=O)N1CCC(n2c(=O)[nH]c3ccccc32)CC1 | 1580 nM | 2370 nM | –
7 | CN1C(=O)C(NC(=O)N2CCC(n3c(=O)[nH]c4ccccc43)CC2)N=C(c2ccccc2)c2ccccc21 (racemic) | – | > 13000 nM | –
8 | CC(C)N1C(=O)C(NC(=O)N2CCC(N3Cc4ccccc4N(C)C3=O)CC2)N=C(c2ccccc2)c2ccccc21 (racemic) | – | – | inhibition [8]: 33%
9 | CN1C(=O)[C@@H](NC(=O)N2CCC(N3Cc4ccccc4NC3=O)CC2)N=C(c2ccccc2)c2ccccc21 | 4450 nM | 8400 nM | –
10 | CCN1C(=O)[C@H](NC(=O)N2CCC(N3Cc4ccccc4NC3=O)CC2)N=C(c2ccccc2)c2ccccc21 | 990 nM | 897 nM | –
11 | CN1C(=O)[C@H](NC(=O)Nc2ccc3c(c2)CCC2(C3)NC(=O)NC2=O)N=C(c2ccccc2)c2ccccc21 (some centres not stated) | – | 4250 nM | inhibition [9]: 57%
